For data set [1], the target named is T1, Peroxisome proliferator-activated receptor gamma (Homo sapiens) (UniProt P37231).
T1 sequence (whole entry): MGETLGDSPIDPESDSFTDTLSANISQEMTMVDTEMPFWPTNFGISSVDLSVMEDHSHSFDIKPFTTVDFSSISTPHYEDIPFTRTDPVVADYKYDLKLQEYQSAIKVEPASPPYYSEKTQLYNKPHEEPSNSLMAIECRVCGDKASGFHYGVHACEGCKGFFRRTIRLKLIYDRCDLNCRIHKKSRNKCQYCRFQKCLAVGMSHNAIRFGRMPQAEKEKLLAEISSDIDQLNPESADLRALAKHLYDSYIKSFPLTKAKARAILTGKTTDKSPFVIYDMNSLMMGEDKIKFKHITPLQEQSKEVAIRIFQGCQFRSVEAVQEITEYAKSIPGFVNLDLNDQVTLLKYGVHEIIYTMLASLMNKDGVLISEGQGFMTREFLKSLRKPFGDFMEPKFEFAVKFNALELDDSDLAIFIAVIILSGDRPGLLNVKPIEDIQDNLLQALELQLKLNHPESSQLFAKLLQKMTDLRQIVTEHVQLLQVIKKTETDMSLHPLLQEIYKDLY
Briefly: Agonist activity at human PPARgamma transfected in HEK293 cells assessed as relative luciferase unit at 50 uM measured after 16 hrs by luciferase reporter gene assay. As to conditions: filed as agonist. Format: cell-based. Put shortly: (§1)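 GAL4-hPPAR (α or γ) plus UAS-luciferase and β-galactosidase transiently co-transfected into HEK293 cells, then treated with 50 μM compound for 16 h. RLU = luciferase/β-galactosidase × time, vehicle (DMSO) set to 1. Mean ± SD, N = 3; one-way ANOVA with Holm–Šidák vs vehicle.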

The target in data set [2] is T2, Peroxisome proliferator-activated receptor alpha (Homo sapiens) (UniProt Q07869).
T2 sequence (whole entry): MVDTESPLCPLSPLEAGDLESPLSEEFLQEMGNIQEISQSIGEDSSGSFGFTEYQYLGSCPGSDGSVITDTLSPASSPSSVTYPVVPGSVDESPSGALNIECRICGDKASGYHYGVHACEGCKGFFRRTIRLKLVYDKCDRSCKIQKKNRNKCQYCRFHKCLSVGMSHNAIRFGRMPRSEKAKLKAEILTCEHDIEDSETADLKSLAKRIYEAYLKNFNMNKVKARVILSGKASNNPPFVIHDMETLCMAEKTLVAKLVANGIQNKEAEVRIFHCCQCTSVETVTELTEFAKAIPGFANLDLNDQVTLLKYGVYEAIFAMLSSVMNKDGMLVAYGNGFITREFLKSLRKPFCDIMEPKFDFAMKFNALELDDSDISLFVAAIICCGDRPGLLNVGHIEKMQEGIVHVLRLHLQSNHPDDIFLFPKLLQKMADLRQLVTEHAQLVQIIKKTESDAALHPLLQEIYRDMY
Briefly: Agonist activity at human PPARalpha expressed in HEK293 cells assessed as maximal activity by luciferase/beta-galactosidase reporter gene assay relative to GW7647. Format: cell-based. In outline:
(§2)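 HEK293 cells in charcoal-stripped FBS, calcium phosphate co-transfected with GAL4-hPPAR LBD fusion, UAS-luciferase and β-galactosidase. Ligand added 6–8 h post transfection, full dose–response, harvested 14–16 h later. Luciferase normalized to β-galactosidase.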

Data set [3] has as its target T3, Peroxisome proliferator-activated receptor alpha (Homo sapiens, UniProt Q07869).
T3 sequence (Q07869 whole entry): T2 sequence (whole entry)
Briefly: Agonist activity at human PPARalpha expressed in HEK293 cells by luciferase/beta-galactosidase reporter gene assay. Format: cell-based. In outline: as §2
For orientation: Reporter assays use an easily measured gene product as a stand-in for the process of interest.

In data set [4] the target is T1, Peroxisome proliferator-activated receptor gamma (Homo sapiens). The data set is described as follows: Agonist activity at human PPARgamma expressed in HEK293 cells assessed as maximal activity by luciferase/beta-galactosidase reporter gene assay relative to rosiglitazone. Type of data set: cell-based. Put shortly:
as §2

In data set [5] the target is T2, Peroxisome proliferator-activated receptor alpha (Homo sapiens). The data set is described as follows: Agonist activity at human PPARalpha transfected in HEK293 cells assessed as relative luciferase unit at 50 uM measured after 16 hrs by luciferase reporter gene assay. Type of data set: cell-based. As to conditions: filed as agonist. Put shortly:
as §1

Data set [6] shares this target. Briefly: Stabilization of human PPARalpha LBD assessed as change in melting temperature at 25 uM by thermal shift assay. Put shortly:
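Purified hPPAR LBD at 1 mg/mL (∼25 μM) with ligand (α-LBD at 25 μM; γ- and δ-LBD at 50 μM). Static light scattering at 473 nm from 25 to 70 °C in 0.5 °C steps, 1 °C/min. Tm from four-parameter fit; ΔTm relative to DMSO; mean ± SEM, N = 3.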

Data set [7] deals with T4, Peroxisome proliferator-activated receptor alpha (Mus musculus) (UniProt P23204).
T4 sequence (whole entry): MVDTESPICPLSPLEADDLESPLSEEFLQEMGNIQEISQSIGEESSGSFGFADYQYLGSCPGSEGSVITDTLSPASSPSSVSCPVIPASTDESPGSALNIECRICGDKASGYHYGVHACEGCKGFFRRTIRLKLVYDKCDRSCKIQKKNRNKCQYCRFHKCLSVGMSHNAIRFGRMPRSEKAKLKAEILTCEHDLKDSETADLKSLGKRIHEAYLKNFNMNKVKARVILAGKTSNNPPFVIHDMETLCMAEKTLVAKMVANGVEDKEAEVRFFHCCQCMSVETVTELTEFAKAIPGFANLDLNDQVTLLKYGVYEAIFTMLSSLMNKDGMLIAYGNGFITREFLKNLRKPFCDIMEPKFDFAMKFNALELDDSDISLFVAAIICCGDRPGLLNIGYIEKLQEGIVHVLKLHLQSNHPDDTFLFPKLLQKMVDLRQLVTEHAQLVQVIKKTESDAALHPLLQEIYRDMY
Briefly: Agonist activity at human PPARalpha in mouse hepatocytes assessed as induction of Fgf21 mRNA expression at 50 uM incubated for 16 hrs by quantitative real-time PCR analysis. Type of data set: cell-based. As to conditions: Hepatocyte, filed as agonist. In outline: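 Collagenase-perfused mouse primary hepatocytes from WT mice, plated 2 h in attachment medium, overnight in M199 with 5% charcoal-stripped FBS and 1 nM insulin. Treated next day in serum-free M199 with 50 μM compound for 16 h. RNA qPCR (SYBR Green), comparative Ct method.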

Data set [8] is described as follows: Terminal half life in C57BL/6 mouse at 40 mg/kg, ip […] by LC-MS/MS analysis. Format: ADME, organism-based. As to conditions: in vivo, read-out: beta t1/2 (converted).
Data set [9] is described as follows: Cmax in C57BL/6 mouse at 40 mg/kg, ip measured upto 24 hrs by LC-MS/MS analysis. Type of data set: ADME, organism-based. On the set-up: dose 40 mg/kg, time < 24 hrs, route ip. As to conditions: in vivo. In outline:
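Single IP dose in 5% DMSO/5% Tween-80/90% saline to WT male C57Bl/6 mice, 7–10 months old; n = 4 per time point. Saphenous sampling at 0.08–0.5 h, then terminal trunk blood at 1–6 h. Plasma extracted with methanol plus internal standard and analyzed by LC-MS/MS; mean ± SEM.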

Data set [10] has as its target T5, Peroxisome proliferator-activated receptor gamma (Homo sapiens, UniProt P37231).
T5 sequence (P37231 whole entry): T1 sequence (whole entry)
The data set is described as follows: Agonist activity at human PPARgamma expressed in HEK293 cells by luciferase/beta-galactosidase reporter gene assay. Format: cell-based. Put shortly: as §2

Data set [11] is described as follows: Cmax in C57BL/6 mouse at 100 mg/kg, po measured upto 24 hrs by LC-MS/MS analysis. Format: ADME, organism-based. Also on record: time < 24 hrs, dose 100 mg/kg, route po. As to conditions: in vivo. Put shortly:
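Single oral dose given in peanut butter pellets to WT male C57Bl/6 mice acclimated 7 days to drug-free pellets; n = 4 per time point. Saphenous blood at 0.25–2 h, terminal collection at 4–38 h. Plasma extracted with methanol containing internal standard, LC-MS/MS with negative-ion ESI MRM. Parameters reported as mean ± SEM; Frel is oral vs IP.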

Active and inactive are the calls of the source. The calls are words filed in the database; no cut-off is given here. A value given as a limit tells only on which side of the number the result lay.

For the molecule `CCCCCCCCCCCCCCCc1cccc(OC(C)=O)c1C(=O)O`, the outcome in [1] and in data set [5] was Active. Further, the Emax in data set [2] (filed as agonist) and in [4] (filed as agonist) was over 90% in each case. In [3], the response was half-maximal at 2400 nM (EC50). The thermal shift (ΔTm) in data set [6] was determined as 17.4 °C.

`CCCCCCCCCCCCCCCc1cccc(OC(C)(C)C(=O)O)c1`: the result in data set [1], in data set [7] and in data set [5] was Active. Moreover, the Emax in data set [2] and in data set [4] was 30% each time. Besides, in data set [8], the half-life was 4 h. Also, the concentration giving a half-maximal response (EC50) in data set [3] stood at 500 nM; in [10], 900 nM. Besides, the figures for the peak concentration (Cmax) in data set [9] and in data set [11] were 102 µg/mL and 76 µg/mL, respectively. The ΔTm in data set [6] was 10.8 °C.

`CCCCCC/C=C\CCCCCCCc1cccc(OC(C)(C)C(=O)O)c1`: the result in data set [1], in data set [7] and in data set [5] was Active. For the same molecule, the Emax in [2] (filed as agonist) and in [4] (filed as agonist) was over 90% throughout. The half-maximal effective concentration (EC50) in data set [3] was 700 nM; in data set [10], 1780 nM. In addition, the ΔTm in data set [6] was 3.8 °C.

Broadly, the EC50 is the concentration giving half of the maximal effect. Higher therefore signals weaker potency. The term ΔTm denotes the change in melting temperature against a reference sample. By Cmax is commonly meant the highest concentration seen after dosing.

The values are drawn from ChEMBL document CHEMBL5154715, “Phenolic Lipids Derived from Cashew Nut Shell Liquid to Treat Metabolic Diseases” (J Med Chem, 2022).
